Experimental data as given in ChEMBL document CHEMBL2057185, “Analogs of N'-hydroxy-N-(4H,5H-naphtho[1,2-d]thiazol-2-yl)methanimidamide inhibit Mycobacterium tuberculosis methionine aminopeptidases” (Bioorg Med Chem, 2012).
Converted amounts (≈) assume the structure as drawn. The source made the active and inactive calls. The rule behind the calls is not given here.

How the values were obtained:
[1] = Inhibition of Mycobacterium tuberculosis C-terminal His6-tagged MetAP1A using methionylprolyl-p-nitroanilide as substrate incubated for 20 mins prior to substrate addition measured for 20 mins by spectrophotometry in presence of Co2+
In short: (§1)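 Coupled colorimetric assay in 40 mM HEPES pH 7.5, 100 mM NaCl, 10 µM CoCl₂ or MnCl₂. Enzyme was 200 nM MetAP1a or 100 nM MetAP1c, with 1.5 U/mL Bacillus coagulans proline aminopeptidase as coupling enzyme. Eleven inhibitor levels (0.049–50 µM) were preincubated 20 min at room temperature. Met-Pro-pNA was added to 600 µM final, and A405 was followed 20 min against DMSO wells. IC50 came from nonlinear regression, averaging ≥3 independent triplicate experiments ± SD.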

[2] = Inhibition of Mycobacterium tuberculosis C-terminal His6-tagged MetAP1A using methionylprolyl-p-nitroanilide as substrate incubated for 20 mins prior to substrate addition measured for 20 mins by spectrophotometry in presence of Mn2+; in short: as §1
[3] = Inhibition of Mycobacterium tuberculosis N-terminal His6-tagged MetAP1C using methionylprolyl-p-nitroanilide as substrate incubated for 20 mins prior to substrate addition measured for 20 mins by spectrophotometry in presence of Co2+; in short: as §1
[4] = Inhibition of Mycobacterium tuberculosis N-terminal His6-tagged MetAP1C using methionylprolyl-p-nitroanilide as substrate incubated for 20 mins prior to substrate addition measured for 20 mins by spectrophotometry in presence of Mn2+; in short: as §1
[5] = tested on: Mycobacterium tuberculosis; assay: Antimycobacterial activity against Mycobacterium tuberculosis H37Rv after 2 weeks; assay type: functional; details: 336 h
In short: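 Each well received log-phase M. tuberculosis H37Rv diluted to ≈10⁶ CFU/mL in 7H9. An uninoculated sterile control was included. Plates were sealed and incubated 37 °C for two weeks.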

[6] = Chemical stability of the compound in Middlebrook 7H9 broth at 200 ug/mL after 10 days by HPLC analysis; assay type: physicochemical; details: 240 h
[7] = Co2+ chelation activity of the compound at 10 uM; assay type: functional
In short: (§2)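 UV-vis spectra were recorded for compounds at 10 µM in MetAP assay buffer, with and without 10 µM cobalt or manganese chloride.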

[8] = Mn2+ chelation activity of the compound at 10 uM; assay type: functional; in short: as §2
[9] = Inhibition of Mycobacterium tuberculosis MetAP1A expressed in Escherichia coli using Met-AMC as substrate in presence of Mn2+
[10] = Inhibition of Mycobacterium tuberculosis MetAP1C expressed in Escherichia coli using Met-AMC as substrate in presence of Mn2+
[11] = tested on: Mycobacterium tuberculosis; assay: Antimycobacterial activity against Mycobacterium tuberculosis H37Rv ATCC 27294 after 7 days by microplate alamar blue assay; assay type: functional; details: H37Rv ATCC 27294, 168 h

| Structure (SMILES) | IC50 [1] [µM] | IC50 [2] [µM] | IC50 [3] [µM] | IC50 [4] [µM] | MIC [5] [µg/mL] | Stability [6] | Activity [7] | Activity [8] | IC50 [9] [µM] | IC50 [10] [µM] | MIC [11] [µg/mL] |
| --- | --- | --- | --- | --- | --- | --- | --- | --- | --- | --- | --- |
| CCCCCCCCC(=O)Nc1nc2c(s1)CCc1cc(OC)ccc1-2 | > 50 | > 50 | > 50 | > 50 | – | – | – | – | – | – | – |
| O/N=C\Nc1nc2c(s1)CCc1ccccc1-2 | 11.5 | > 50 | 1.05 | > 50 | 100 (≈ 408 µM) | Stable | – | – | – | – | – |
| CCCCCCCCC(=O)Nc1nc2c(s1)CCc1ccccc1-2 | > 50 | > 50 | > 50 | > 50 | – | – | – | – | – | – | – |
| COc1cc2c(cc1OC)-c1nc(N/C=N\O)sc1CC2 | 14.6 | 14.6 | 3.77 | > 50 | > 200 | – | – | – | – | – | – |
| COc1ccc(-c2csc(N/C=N\O)n2)cc1OC | > 20 | > 20 | 6.6 | 7 | 200 (≈ 716 µM) | – | – | – | – | – | – |
| COc1ccc2c(c1)-c1nc(NC=NO)sc1CC2 | 1.9 | > 50 | 0.64 | 2.33 | 200 (≈ 726 µM) | Stable | – | – | – | – | – |
| COc1ccc2c(c1)CCc1sc(/N=C/c3ccco3)nc1-2 | > 50 | > 50 | > 50 | > 50 | – | – | – | – | – | – | – |
| CN(C)/C=N/c1nc2c(s1)CCc1ccccc1-2 | 28.9 | 27.7 | 36.3 | > 50 | – | – | – | – | – | – | – |
| COc1ccc2c(c1)OCc1sc(N/C=N\O)nc1-2 | 4.9 | 4.7 | > 50 | > 50 | > 200 | – | Active | Active | – | – | – |
| COc1ccc2c(c1)OC(c1ccccc1)c1sc(N/C=N\O)nc1-2 (configuration not stated) | 6.7 | 9.7 | > 50 | > 50 | > 200 | – | – | – | – | – | – |
| COc1ccc2c(c1)CCc1sc(N/C=N\O)nc1-2 | 5.35 | > 50 | 1.33 | > 50 | > 200 | Stable | – | – | – | – | – |
| COc1ccc2c(c1)CCc1sc(NC(C)=O)nc1-2 | > 50 | > 50 | > 50 | > 50 | – | – | – | – | – | – | – |
| O/N=C\Nc1nc2c(s1)CCc1cc3c(cc1-2)OCO3 | 15.4 | > 20 | > 20 | 12.5 | > 200 | – | – | – | – | – | – |
| COc1ccc2c(c1)Cc1sc(N/C=N\O)nc1-2 | > 50 | > 50 | > 50 | > 50 | 100 (≈ 383 µM) | – | – | – | – | – | – |
| O=C1C(Br)=C(Br)C(=O)c2ccccc21 [2,3-Dibromo-1,4-naphthoquinone] | 1.14 | – | 0.71 | – | 25 (≈ 79.1 µM) | – | – | – | – | – | – |
| Nc1nc2c(s1)CCc1ccccc1-2 | > 50 | > 50 | > 50 | > 50 | – | – | – | – | – | – | – |
| COc1ccc2c(c1)CCc1sc(N)nc1-2 | > 50 | > 50 | > 50 | > 50 | – | – | – | – | – | – | – |
| O/N=C\Nc1nc2c(s1)CCOc1cc3c(cc1-2)OCO3 | 1.26 | 24.5 | 0.38 | 3.13 | > 200 | Stable | Active | Active | – | – | – |
| O/N=C\Nc1nc2c(s1)COc1cc3c(cc1-2)OCO3 | 1.43 | > 10 | 0.73 | 4.4 | 100 (≈ 343 µM) | – | Active | Active | – | – | – |
| COc1cccc2c1CCc1sc(N/C=N\O)nc1-2 | 11.3 | 11.7 | 1.89 | 10.3 | > 200 | – | – | – | – | – | – |
| COc1ccc2c(c1)CCc1sc(NC(=O)[C@H](C)O)nc1-2 | > 50 | > 50 | > 50 | > 50 | – | – | – | – | – | – | – |
| O/N=C\Nc1nc2c(s1)CCCc1cc3c(cc1-2)OCO3 | 15.4 | > 50 | 1.4 | 14.5 | > 200 | – | – | – | – | – | – |
| COc1ccc2c(c1)CCc1sc(/N=C/c3ccccc3O)nc1-2 | > 50 | > 50 | > 50 | > 50 | – | – | – | – | – | – | – |
| CO[C@@H](C(=O)NCCOc1c(C)cc(C)cc1C)[C@H](O)[C@@H](O)[C@H](O)/C=C/C(C)(C)C | – | – | – | – | – | – | – | – | 6.9 | 0.54 | 18.5 (≈ 43.7 µM) |
